# Sampled rows, rich in hits. Any-hit rate of the full collection: about 1%.
# TLR4 MyD88 comp: inhibitors of human TLR4-MyD88 binding; HeLa CL3-4 TLR4/MyD88 BLA complementation, FRET ratio; 0.18% of 200,000 active; inhibition, % at 8.4 µM; AID 861; in the data active = inhibition above about 25%;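 note: 0% = vehicle and 100% = reference inhibitor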
# Hsp70 act: transcriptional activators of Hsp70; HeLa Hsp70 promoter luciferase reporter, luminescence; scaled: vehicle 0, proteasome-inhibitor control 100%; 0.04% of 200,000 active; AID 1203; activation, % at 10 µM;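 active = activation above the mean across all tested compounds plus 3 SD, cutoff set per campaign, cut at about 5.5% in these data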;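 note: 100% = MG132 at 30 µM as the positive control and 0% = DMSO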
# MT stabilizer: stabilizes microtubules in HeLa cells. % tubulin-high responders, % at 10 µM. AID 2205. HeLa tubulin immunostaining HCS, 24 h; share of cells brighter than vehicle mean+2SD. 0.83% of 200,000 active;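 active = plate Z-score above 3 for both tubulin-high and condensed-nucleus cell shares, with cell loss under 80%, at 10 µM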;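 note: anti alpha tubulin signal scored within the nucleus-defined area of each cell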
# TLR9-MyD88 block: inhibitors of human TLR9-MyD88 binding. CHO BLA complementation TLR9-MyD88, CCF4 FRET ratio. Q9NR96+Q99836. inhibition, % at 4.98 µM. 0.21% of 340,000 active;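 active = inhibition above the mean over all tested compounds plus 3 SD, cut at about 21% in these data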;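 note: 0% = DMSO only wells and 100% = clavulanate BLA inhibitor control wells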
# b-catenin transl: alters nuclear translocation of beta-catenin in HeLa cells; immunofluorescence imaging; nuclear translocation activity, % at 5 µM; 0.3% of 190,000 active;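 active = nuclear translocation activity above 50% at 5 µM, with a well cell count of 50 or more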;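 note: per-cell ratio of nuclear to cytoplasmic median beta-catenin stain intensity; plate controls were DMSO negative control for no effect and GSK-3 inhibitor IX positive control for full effect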
#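 Technique: fluorescence imaging of beta-catenin antibody stain plus DAPI / Material: human HeLa cell line / Incubation: compound treatment 24 h, 37°C, 5% CO2 / Read-out basis: % activation of per-cell nuclear versus cytoplasmic median beta-catenin signal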
# NOD2 RIPK2 PPI: NOD2-RIPK2 protein interaction inhibition; CHO BLA complementation NOD2-RIPK2, CCF4 ratio; inhibition, % at 4.98 µM; 0.38% of 360,000 active; in the data active = inhibition above about 21%;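 note: 0% = vehicle only and 100% = reference blocker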
# TLR9-MyD88 cf: confirmation of human TLR9-MyD88 binding inhibitors. 51% of 680 active. CHO TLR9/MyD88 BLA complementation, CCF4 FRET ratio. inhibition, % at 4.98 µM. shares compounds with TLR9-MyD88 block;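 active = mean inhibition across three repeats above about 21% taken from the earlier screen, limit read from the data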;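 note: blue over green emission ratio reports constitutive TLR9 MyD88 association via BLA complementation; 0% = DMSO vehicle wells and 100% = clavulanate BLA inhibitor wells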
# Target sequence (Q9NR96 whole entry, looked up): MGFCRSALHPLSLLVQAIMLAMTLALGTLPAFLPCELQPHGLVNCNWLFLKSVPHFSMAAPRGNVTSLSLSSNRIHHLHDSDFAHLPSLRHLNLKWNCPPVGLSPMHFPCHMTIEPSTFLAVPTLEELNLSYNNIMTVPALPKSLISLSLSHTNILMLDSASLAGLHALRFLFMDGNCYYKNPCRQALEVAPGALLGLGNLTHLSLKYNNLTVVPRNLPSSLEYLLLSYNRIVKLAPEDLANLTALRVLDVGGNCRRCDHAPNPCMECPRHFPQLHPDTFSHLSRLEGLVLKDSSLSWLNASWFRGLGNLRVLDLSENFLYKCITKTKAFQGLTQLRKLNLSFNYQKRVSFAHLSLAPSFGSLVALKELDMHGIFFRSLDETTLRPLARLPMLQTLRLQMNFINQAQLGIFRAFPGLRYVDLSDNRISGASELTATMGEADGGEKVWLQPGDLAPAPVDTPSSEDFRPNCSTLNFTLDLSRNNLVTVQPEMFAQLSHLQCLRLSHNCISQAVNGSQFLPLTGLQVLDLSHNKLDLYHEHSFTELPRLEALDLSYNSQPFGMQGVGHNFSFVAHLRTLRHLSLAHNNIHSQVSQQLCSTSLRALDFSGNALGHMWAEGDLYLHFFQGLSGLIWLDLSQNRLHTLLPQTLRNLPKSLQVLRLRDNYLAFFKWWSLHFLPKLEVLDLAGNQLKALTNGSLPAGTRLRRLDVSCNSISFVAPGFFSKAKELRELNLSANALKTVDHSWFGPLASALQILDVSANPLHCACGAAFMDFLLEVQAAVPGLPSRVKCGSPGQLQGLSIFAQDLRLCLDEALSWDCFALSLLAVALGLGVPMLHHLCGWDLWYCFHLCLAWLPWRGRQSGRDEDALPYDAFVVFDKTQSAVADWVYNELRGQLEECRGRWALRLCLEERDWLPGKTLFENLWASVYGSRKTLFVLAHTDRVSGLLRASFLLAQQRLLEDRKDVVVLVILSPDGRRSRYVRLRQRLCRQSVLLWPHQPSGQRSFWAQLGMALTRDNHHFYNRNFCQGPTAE
# BLA nonselective: beta-lactamase reporter inhibition, counter-screen artifact. shares compounds with TLR9-MyD88 block. 7% of 680 active. AID 540251. inhibition, % at 4.98 µM. CHO-BLA cells, CCF4 FRET ratio, BLA reporter;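 active = mean inhibition above a 50% cutoff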;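 note: counterscreen of TLR9-MyD88 hits on CMV-driven BLA in CHO-K1 cells; 0% = DMSO alone and 100% = clavulanate blocking BLA; higher means less blue over green ratio so more BLA blockade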
# TLR9 CHO tox: counter-screen for TLR9-MyD88 inhibitors: cytotoxicity in CHO cells. shares compounds with TLR9-MyD88 block. luminescence. inhibition, % at 4.98 µM. 39% of 680 active. AID 588336; in the data active = inhibition above about 11%
# Numbers without * were called inactive; x = not tested or not shown.
SMILES,TLR4 MyD88 comp,Hsp70 act,MT stabilizer,TLR9-MyD88 block,b-catenin transl,NOD2 RIPK2 PPI,TLR9-MyD88 cf,BLA nonselective,TLR9 CHO tox
CN1CCN(C(=O)CSc2nc(-c3cccs3)cc(-c3cccs3)c2C#N)CC1,-10,0,5,24*,0,18,21,19,5
O=Nc1c(O)n(Cc2ccc(Cl)cc2Cl)c2ccccc12,0,0,2,33*,1,16,23*,20,2
CN1/C(=C\C(=O)c2cncc(Br)c2)C(C)(C)c2ccccc21,16,0,3,22*,-5,14,10,14,26*
CCCn1c(-c2ccccc2)cc(SC)c(C#N)c1=O,1,0,4,7,3,-8,x,x,x
CN(C)/C=C1\C=C2C(=O)c3ccccc3N2C1=O,x,x,x,23*,1,1,7,8,-1
CS(=O)(=O)c1ncc(Cl)c(C(=O)Nc2ccc(N3CCOCC3)cc2)n1,25,0,2,43*,3,47*,47*,34,95*
CCOC(=O)c1ccc(NC(=O)Cn2nc(C)c3ccccc3c2=O)cc1,x,x,x,3,x,-10,x,x,x
O=C(NCc1ccccc1)c1cc(C2COCCN2C(=O)CCc2ccccc2)on1 (stereo unspecified),x,x,x,x,x,-3,x,x,x
COc1ccccc1NS(=O)(=O)c1cccc(NC(=O)C2CC(=O)N(Cc3ccccc3)C2)c1 (stereo unspecified),0,0,3,24*,-4,-10,-2,0,1
CCCCNC(=O)C1(C)CCN1C(=O)c1ccc(C)c(F)c1 (stereo unspecified),x,x,x,x,x,-8,x,x,x
C/C(Cl)=C\Cn1c(O)c(N=O)c2ccccc21,8,0,2,21*,3,19,9,11,2
C/C(=N\NC(N)=S)c1ccc2c(c1)OCCO2,x,x,x,2,1,-17,x,x,x
CCOC(=O)COc1ccc(/C=C/[N+](=O)[O-])c(OCC(=O)OCC)c1,11,0,3,22*,0,1,13,-2,28*
CCOC(=O)C1CCCN(C(=O)c2cc3c(-c4cccc(OC)c4)nn(C)c3s2)C1 (stereo unspecified),-5,0,32,28*,-2,5,3,-2,27*
CCOC(=O)COc1ccc2ccccc2c1/C=C/[N+](=O)[O-],0,1,2,24*,-1,-1,34*,-3,90*
NC(=O)c1ccsc1NC(=O)CSc1nncs1,x,x,x,-1,x,8,x,x,x
CCCCCNC(=O)C(c1ccncc1)n1c(=O)c(-c2ccco2)nc2ccccc21 (stereo unspecified),x,x,x,x,x,-11,x,x,x
CC(C)(C)C(=O)NC(=S)NNC(=O)c1sc2ccccc2c1Cl,-11,0,4,30*,x,-14,9,25,47*
CCOC(=O)C1CCN(S(=O)(=O)c2ccc(Cl)s2)CC1,x,x,x,1,x,-3,x,x,x
CSc1nc(N)nc2c1ncn2C1OC(CO)CC1O (stereo unspecified),x,x,x,2,x,0,x,x,x
CCOc1ccc(S(=O)(=O)N2CCN(C(=O)c3cc([N+](=O)[O-])ccc3N3CCOCC3)CC2)cc1,x,x,x,-6,x,-5,x,x,x
Cc1ccc(NC(=O)c2cccc(C(F)(F)F)c2)cc1NC(=O)c1[nH]cnc1C(N)=O,x,x,x,28*,x,-6,2,5,-3
Cc1ccc(C(CC(=O)NCCCN(C)C)c2ccc(OC(C)C)cc2)cc1 (stereo unspecified),x,x,x,11,-1,-7,x,x,x
S=c1[nH]nc(-c2cccnc2)n1Cc1ccccc1,-4,0,3,24*,x,2,-3,-4,-3
CN(CC(=O)Nc1ccccc1Cl)C(=O)CSc1nnc(N)s1,x,x,x,-1,x,-5,x,x,x
SMILES,TLR4 MyD88 comp,Hsp70 act,MT stabilizer,TLR9-MyD88 block,b-catenin transl,NOD2 RIPK2 PPI,TLR9-MyD88 cf,BLA nonselective,TLR9 CHO tox
COc1ccc(C(C)=O)cc1CSc1nc2ccccc2c(=O)n1-c1cccc(C)c1,-3,0,3,-10,0,-6,x,x,x
CCCC(=O)OCCNc1cc(SCc2ccco2)c2nonc2c1[N+](=O)[O-],1,0,2,6,2,1,x,x,x
Cc1ccccc1NC(=O)C1CC(=O)N(c2ccc3c4c(cccc24)CC3)C1 (stereo unspecified),12,0,2,-2,x,-15,x,x,x
COc1ccc(CN2CCC(CNC(=O)NC3CCCCC3)CC2)cc1,6,0,6,22*,0,2,-1,2,0
C#CCOCCOCCOCCNc1nc(N2CCN(C(=O)CCCCCCCCCCNC(=O)[C@H](CCCCN)n3cc(C[C@@H](C)CC)nn3)CC2)nc(N2CCN(C(=O)CCCCCCCCCCNC(=O)[C@H](CCCCN)n3cc(C[C@@H](C)CC)nn3)CC2)n1,x,x,x,52*,x,35*,29*,17,43*
CC(C)n1cc(CN2CCCC(C(=O)Nc3cccc(-c4cc5ccccc5[nH]4)c3)C2)cn1 (stereo unspecified),x,x,x,23*,x,5,6,-1,7
COc1cccc(C2=CC(c3ccc(OC)c(OC)c3OC)n3nnnc3N2)c1 (stereo unspecified),1,0,3,22*,1,15,3,4,3
COc1cc(OC)c(C(=O)N(CCc2ccccc2)Cc2ccccc2)cc1OC,x,x,x,1,x,9,x,x,x
Cc1ccnc(NC(=O)C(Cc2ccccc2)NC(=O)c2ccccc2)c1 (stereo unspecified),x,x,x,2,x,-4,x,x,x
CCN1CCN(Cc2c(O)ccc3c2O/C(=C\C=C\c2ccccc2)C3=O)CC1,4,0,9,6,-2,7,x,x,x
CCn1cc(C(=O)NC(C)C23CC4CC(CC(C4)C2)C3)cn1 (stereo unspecified),-8,0,2,-6,1,-8,x,x,x
COc1ccc(C(=O)/C=C/c2ccc(O)cc2)c2c1CC(O)C(C)(C)O2 (stereo unspecified),x,x,x,23*,x,3,6,5,5
Cc1ccc(N=C2NC(=O)/C(=C/c3cccn3C)S2)cc1C,x,x,x,x,0,-13,x,x,x
O=[N+]([O-])c1ccc(C=CC=Cc2ccccc2)cc1,x,x,x,25*,x,6,17,20,-3
Cc1nnc(Sc2cc(NCCO)c([N+](=O)[O-])c3nonc23)s1,2,0,3,21*,-2,10,23*,3,98*
Fc1cccc(/C=N/Nc2ccc(Cl)nn2)c1,x,x,x,23*,x,5,2,0,3
